Test results reported in ChEMBL document CHEMBL1129978, “Effect of structural modification of enol-carboxamide-type nonsteroidal antiinflammatory drugs on COX-2/COX-1 selectivity” (J Med Chem, 1997).

What was measured:
[1] = target: T1, Prostaglandin G/H synthase 1 (Homo sapiens, UniProt P23219); assay: Inhibition of human Prostaglandin G/H synthase 1 at 0.1 ug/mL expressed as mean percent inhibition of control PGE-2 production
Method in brief: (§1)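 Human COX-1 and COX-2 genes expressed in a baculovirus system; microsomes prepared from High Five insect cells and used as the enzyme source. Activity read as PGE2 production. Each dose run in duplicate wells within each experiment, and values given as mean percent inhibition of control PGE2.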

[2] = target: T1, Prostaglandin G/H synthase 1; assay: Inhibition of human Prostaglandin G/H synthase 1 at 10 ug/mL expressed as mean percent inhibition of control PGE-2 production; method in brief: as §1
[3] = target: T1, Prostaglandin G/H synthase 1; assay: Inhibition of human Prostaglandin G/H synthase 1 at 1 ug/mL expressed as mean percent inhibition of control PGE-2 production; method in brief: as §1

T1 sequence (P23219 whole entry): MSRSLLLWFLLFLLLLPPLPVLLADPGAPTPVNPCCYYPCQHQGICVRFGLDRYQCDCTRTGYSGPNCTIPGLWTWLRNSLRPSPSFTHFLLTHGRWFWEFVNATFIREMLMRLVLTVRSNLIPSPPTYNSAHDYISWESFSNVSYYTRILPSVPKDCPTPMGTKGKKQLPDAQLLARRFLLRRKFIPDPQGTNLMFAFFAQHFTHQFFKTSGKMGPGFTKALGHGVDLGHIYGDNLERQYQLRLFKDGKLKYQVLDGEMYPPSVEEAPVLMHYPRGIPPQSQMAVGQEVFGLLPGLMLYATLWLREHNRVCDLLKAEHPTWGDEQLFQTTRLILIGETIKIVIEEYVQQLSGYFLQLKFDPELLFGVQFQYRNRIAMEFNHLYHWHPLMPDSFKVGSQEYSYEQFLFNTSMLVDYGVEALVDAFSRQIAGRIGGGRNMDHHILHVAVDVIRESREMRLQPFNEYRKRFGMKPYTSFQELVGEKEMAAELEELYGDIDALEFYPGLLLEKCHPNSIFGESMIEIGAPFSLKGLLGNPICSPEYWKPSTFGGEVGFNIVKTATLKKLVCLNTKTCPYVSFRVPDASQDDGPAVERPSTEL

| Structure (SMILES) | inhibition [1] [%] | inhibition [2] [%] | inhibition [3] [%] |
| --- | --- | --- | --- |
| CN1C(C(=O)Nc2nccs2)=C(O)c2ccc3ccccc3c2S1(=O)=O | 75 | 100 | 100 |
| CN1C(O)=C(C(=O)Nc2ccc(Br)cc2)c2ccccc2S1(=O)=O | 54 | 100 | 88 |
| O=C(Nc1cccc(Cl)c1)C1=C(O)c2cc(Cl)ccc2SC1 | 31 | 54 | 26 |
| O=C(Nc1ccccn1)C1=C(O)c2cc(Cl)ccc2SC1 | 27 | 92 | 58 |
| O=C1/C(=C(/O)Nc2ccc(Cl)cc2Cl)c2cc(Cl)ccc2C(=O)N1Cc1ccccc1 | 6 | 100 | 84 |
| COc1ccc2c(c1)S(=O)(=O)N(C)C(C(=O)Nc1ccccn1)=C2O | -2 | 44 | 9 |
| CN1C(C(=O)Nc2ccccc2)=C(O)c2c(c3ccccc3n2C)S1(=O)=O | 9 | 93 | 31 |
| CN1C(C(=O)Nc2nccs2)=C(O)c2c(c3ccccc3n2C)S1(=O)=O | -2 | 97 | 44 |
| CCN1C(O)=C(C(=O)Nc2ccc(Cl)cc2Cl)c2cc(Cl)ccc2S1(=O)=O | 36 | 99 | 85 |
| CCn1c2c(c3ccccc31)S(=O)(=O)N(C)C(C(=O)Nc1ccccn1)=C2O | -4 | 25 | -1 |
| Cc1nc(NC(=O)C2=C(O)c3ccccc3S(=O)(=O)N2C)sc1C | 1 | 66 | 22 |
| Cn1c(C(=O)Nc2nccs2)c(O)c2ccccc2c1=O | 2 | 37 | 11 |
| COc1ccc2c(c1)C(O)=C(C(=O)Nc1ccc(Cl)cc1)N(C)S2(=O)=O | 9 | 14 | 13 |
| CN1C(O)=C(C(=O)Nc2ccccc2)c2ccccc2S1(=O)=O | 65 | 100 | 92 |
| O=C(Nc1ccccn1)C1=C(O)c2ccccc2SC1 | -1 | 83 | 34 |
| CN1C(C(=O)Nc2ccccn2)=C(O)c2c(c3ccccc3n2C)S1(=O)=O | 0 | 90 | 14 |

| Structure (SMILES) | inhibition [1] [%] | inhibition [2] [%] | inhibition [3] [%] |
| --- | --- | --- | --- |
| CC1Sc2ccc(Cl)cc2C(O)=C1C(=O)Nc1cccc(Cl)c1 (configuration not stated) | 15 | 12 | 10 |
| Cc1ccc2c(c1)/C(=C(\O)Nc1ccccn1)C(=O)N(C)C2=O | 22 | 73 | 62 |
| O=C(Nc1cccc(Cl)c1)C1=C(O)c2ccccc2[S+]([O-])C1 (configuration not stated) | -2 | 38 | -2 |
| O=C(Nc1ccc(Cl)cc1Cl)C1=C(O)N(Cc2ccccc2)S(=O)(=O)c2ccc(F)cc21 | 3 | 98 | 39 |
| CN1C(C(=O)Nc2ccccn2)=C(O)c2sc3cc(Cl)ccc3c2S1(=O)=O | 69 | 93 | 100 |
| Cc1ccc2c(c1)/C(=C(\O)Nc1ccccc1)C(=O)N(C)C2=O | 40 | 90 | 72 |
| CN1C(c2nc3ccccc3[nH]2)=C(O)c2ccccc2S1(=O)=O | -4 | 16 | 4 |
| O=C(Nc1cccc(Cl)c1)C1=C(O)c2cc(Cl)ccc2[S+]([O-])C1 (configuration not stated) | 0 | 76 | 17 |
| O=C(Nc1cccc(Cl)c1)C1=C(O)c2cc(Cl)ccc2S(=O)(=O)C1 | -10 | 94 | 64 |
| CN1C(C(=O)Nc2ccccn2)=C(O)c2ccc(F)cc2S1(=O)=O | 3 | 74 | 26 |
| O=C(Nc1cccc(Cl)c1)C1=C(O)c2ccccc2SC1 | 19 | 83 | 75 |
| CN1C(C(=O)Nc2nc3ccccc3s2)=C(O)c2ccccc2S1(=O)=O | 13 | 95 | 49 |
| Cc1cc(NC(=O)C2=C(O)c3ccccc3S(=O)(=O)N2C)no1 | -2 | 10 | 7 |
| O=C(Nc1cccc(Cl)c1)C1=C(O)c2ccccc2S(=O)(=O)C1 | 6 | 84 | 41 |
| CN1C(C(=O)Nc2ccccc2)=C(O)c2ccccc2S1(=O)=O | -8 | 26 | 16 |
| CN1C(C(=O)Nc2ccccn2)=C(O)c2ccc3ccccc3c2S1(=O)=O | 29 | 100 | 78 |

Second part, the compound after the results:

| inhibition [1] [%] | inhibition [2] [%] | inhibition [3] [%] | Structure (SMILES) |
| --- | --- | --- | --- |
| 5 | 76 | 35 | Cc1cnc(N/C(O)=C2\C(=O)N(C)C(=O)c3ccc(Cl)cc32)s1 |
| 0 | 21 | -1 | Cc1ccc2c(c1)C(O)=C(C(=O)Nc1ccc(Cl)cc1)N(C)S2(=O)=O |
| 40 | 100 | 94 | CN1C(O)=C(C(=O)Nc2ccc(Cl)cc2Cl)c2cc(F)ccc2S1(=O)=O |
| 18 | 98 | 76 | CN1C(O)=C(C(=O)Nc2nccs2)c2cc(Cl)ccc2S1(=O)=O |
| 6 | 50 | 16 | COc1ccc2c(c1)S(=O)(=O)N(C)C(C(=O)Nc1ncc(C)s1)=C2O |
| -4 | 82 | 36 | Cc1cnc(NC(=O)C2=C(O)c3ccc(F)cc3S(=O)(=O)N2C)s1 |
| -2 | 27 | -6 | CCN1C(C(=O)Nc2ncc(C)s2)=C(O)c2ccccc2S1(=O)=O |
| 57 | 100 | 100 | CN1C(O)=C(C(=O)Nc2ccc(Cl)cc2)c2cc3ccccc3cc2S1(=O)=O |
| 19 | 98 | 55 | CN1C(O)=C(C(=O)Nc2ccc(Cl)cc2Cl)c2c(ccc(Cl)c2Cl)S1(=O)=O |
| 9 | 14 | 6 | Cc1cnc(NC(=O)C2=C(O)c3cc(C)sc3S(=O)(=O)N2C)s1 |
| -4 | 30 | 23 | CCc1cnc(NC(=O)C2=C(O)c3ccccc3S(=O)(=O)N2C)s1 |
| 31 | 93 | 68 | Cc1cnc(NC(=O)C2=C(O)c3sc(C)cc3S(=O)(=O)N2C)s1 |
| 23 | 95 | 44 | Cc1cnc(NC(=O)C2=C(O)N(C)S(=O)(=O)c3ccc(Cl)cc32)s1 |
| 10 | 94 | 66 | Cc1cnc(NC(=O)C2=C(O)N(C)S(=O)(=O)c3cc(Cl)ccc32)s1 |
| -9 | 85 | 36 | Cc1cnc(NC(=O)C2=C(O)c3ccc(Cl)cc3S(=O)(=O)N2C)s1 |
| 24 | 93 | 57 | CN1C(O)=C(C(=O)Nc2nccs2)c2c(ccc3ccccc23)S1(=O)=O |
| 2 | 56 | 21 | Cc1cnc(NC(=O)C2=C(O)c3cc(F)ccc3S(=O)(=O)N2C)s1 |
